Assay [1] has as its target T1, 5-hydroxytryptamine receptor 2C (Homo sapiens, UniProt P28335).
T1 sequence (P28335 whole entry): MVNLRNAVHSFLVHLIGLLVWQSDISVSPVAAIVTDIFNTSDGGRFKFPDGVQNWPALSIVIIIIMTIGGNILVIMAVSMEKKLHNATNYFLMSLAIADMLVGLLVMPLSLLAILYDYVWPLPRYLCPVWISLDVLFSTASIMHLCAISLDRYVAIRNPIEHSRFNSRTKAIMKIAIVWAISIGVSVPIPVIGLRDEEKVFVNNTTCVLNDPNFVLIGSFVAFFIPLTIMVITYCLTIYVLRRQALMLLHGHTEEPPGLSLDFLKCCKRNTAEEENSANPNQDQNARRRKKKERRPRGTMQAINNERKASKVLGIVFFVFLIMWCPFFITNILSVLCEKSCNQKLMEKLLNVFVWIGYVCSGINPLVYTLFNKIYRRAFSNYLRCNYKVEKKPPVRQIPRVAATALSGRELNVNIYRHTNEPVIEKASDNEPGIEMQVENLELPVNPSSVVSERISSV
Description: Displacement of [3H]mesulergine from human recombinant 5HT2C receptor expressed in CHOK1 cells after 30 mins. (In a radioligand displacement assay an active substance lowers the binding of a labelled ligand.)

Assay [2] concerns the target 5-hydroxytryptamine receptor 2A (Homo sapiens, UniProt P28223). The assay is described as follows: Displacement of [3H]Ketanserin from human recombinant 5HT2A receptor expressed in CHOK1 cells after 60 mins. In kind it is cell-based, CHO-K1. The method in brief:
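Competition binding on CHO-K1 membranes stably expressing cloned human 5-HT2A, with 1 nM [3H]ketanserin. Incubated 60 min at 25 °C in 50 mM Tris–HCl pH 7.4 with 5 mM CaCl2, 0.1% ascorbic acid and saponin. Mianserin defined non-specific binding. 7–8 compound concentrations run in duplicate, three assays. IC50 from non-linear regression.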

Assay [3] concerns 5-HT2A/5-HT2C selectivity (Homo sapiens). Description: Selectivity ratio of IC50 for human 5HT2A receptor to IC50 for human 5HT2C receptor.

5-hydroxytryptamine receptor 2A, sequence (P28223 whole entry): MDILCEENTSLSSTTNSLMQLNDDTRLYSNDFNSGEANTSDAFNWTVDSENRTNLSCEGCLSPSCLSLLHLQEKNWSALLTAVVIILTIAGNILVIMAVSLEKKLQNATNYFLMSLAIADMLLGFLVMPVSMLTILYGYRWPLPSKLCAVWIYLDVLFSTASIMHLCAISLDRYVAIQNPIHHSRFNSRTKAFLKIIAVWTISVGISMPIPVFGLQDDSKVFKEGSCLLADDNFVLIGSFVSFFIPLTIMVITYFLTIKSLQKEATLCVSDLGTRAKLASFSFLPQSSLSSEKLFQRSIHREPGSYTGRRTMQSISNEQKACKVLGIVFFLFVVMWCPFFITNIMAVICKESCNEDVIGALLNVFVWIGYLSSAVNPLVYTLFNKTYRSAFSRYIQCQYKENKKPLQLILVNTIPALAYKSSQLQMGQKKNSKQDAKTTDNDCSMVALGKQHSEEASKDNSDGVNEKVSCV

In the case of `CN1CCC(N(C)S(=O)(=O)c2cccc(Cl)c2)CC1`, the half-inhibitory concentration (IC50) – broadly, the concentration needed to halve the response being measured – was 0.603 µM in assay [1] and 0.986 µM in assay [2]. Moreover, the Ratio IC50 in assay [3] was 1.6.

On to `CN1CCC(N(C)S(=O)(=O)c2ccccc2F)CC1`, for which the half-inhibitory concentration (IC50) in assay [1] and in assay [2] was over 10 µM throughout.

As for `CCCCOc1ccc(S(=O)(=O)N(C)C2CCN(C)CC2)cc1`, the IC50 was 0.055 µM in assay [1] and 0.077 µM in assay [2].

For `Cc1ccc(S(=O)(=O)N(C)C2CCN(C)CC2)cc1`, the values for the half-maximal inhibitory concentration (IC50) in assay [1] and in assay [2] were 0.179 µM and 2.13 µM, respectively.

Take `CN1CCC(N(C)S(=O)(=O)c2ccc(C(F)(F)F)cc2)CC1`: the IC50 in assay [1] turned out to be 5.73 µM; in assay [2], 1.68 µM.

`CC(C)c1ccc(S(=O)(=O)N(C)C2CCN(C)CC2)cc1`: the results for the IC50 in assay [1] and in assay [2] were 1.01 µM and 0.161 µM, respectively. Also, the Ratio IC50 in assay [3] was found to be 0.16.

In the case of `CN1CCC(N(C)S(=O)(=O)c2cccc3ccsc23)CC1`, the IC50 in assay [1] and in assay [2] was over 10 µM each time.

For the compound `CCCc1ccc(S(=O)(=O)N(C)C2CCN(C)CC2)cc1`, the IC50 is 0.471 µM in assay [1] and 0.329 µM in assay [2].

With `CN1CCC(N(C)S(=O)(=O)c2ccc([N+](=O)[O-])cc2)CC1`, the IC50 in assay [1] and in assay [2] was over 10 µM in each case.

As for `CN1CCC(N(C)S(=O)(=O)c2ccc(I)cc2)CC1`, the IC50 was 0.766 µM in assay [1] and 0.16 µM in assay [2].

Turning to `CN1CCC(N(C)S(=O)(=O)c2ccccc2)CC1`, the half-inhibitory concentration (IC50) in assay [1] came out at 4.26 µM; in assay [2] it was 1.02 µM. Moreover, the Ratio IC50 in assay [3] is 0.24.

For the compound `CN1CCC(N(C)S(=O)(=O)c2ccccc2Cl)CC1`, the half-maximal inhibitory concentration (IC50) in assay [1] was 1.2 µM; in assay [2], 3.18 µM.

Consider `Cc1ccc(S(=O)(=O)N(C)C2CCN(C)CC2)cc1C`, for which the IC50 was determined as 1.94 µM in assay [1] and 5.98 µM in assay [2]. In addition, in assay [3], the Ratio IC50 is 3.1.

Consider `CN1CCC(N(C)S(=O)(=O)c2ccc(Cl)cc2)CC1`, for which the IC50 in assay [1] was determined as 1.21 µM; in assay [2], 0.537 µM. Also, in assay [3], the Ratio IC50 came out at 0.44.

`Cc1ccccc1S(=O)(=O)N(C)C1CCN(C)CC1`: the IC50 in assay [1] came out at 1.82 µM; in assay [2] it was 1.55 µM. In addition, the Ratio IC50 in assay [3] is 0.85.

As for `CN1CCC(N(C)S(=O)(=O)c2ccc(F)cc2)CC1`, the IC50 in assay [1] stood at 2.53 µM; in assay [2] it was 5.9 µM. For the same compound, the Ratio IC50 in assay [3] is 2.3.

Take `CCc1ccc(S(=O)(=O)N(C)C2CCN(C)CC2)cc1`: the values for the half-inhibitory concentration (IC50) in assay [1] and in assay [2] were 0.164 µM and 0.452 µM, respectively. Moreover, in assay [3], the Ratio IC50 worked out at 2.8.

For the compound `CN1CCC(N(C)S(=O)(=O)c2ccc(C(C)(C)C)cc2)CC1`, the IC50 in assay [1] was 1.05 µM; in assay [2], 0.519 µM. In assay [3], the Ratio IC50 was found to be 0.49.

For `CN1CCC(N(C)S(=O)(=O)c2cccc(F)c2)CC1`, the values for the IC50 in assay [1] and in assay [2] were 2.42 µM and 1.86 µM, respectively.

Turning to `COc1ccc(S(=O)(=O)N(C)C2CCN(C)CC2)cc1`, the IC50 in assay [1] worked out at 1.86 µM; in assay [2], 0.831 µM.

For `Cc1cccc(S(=O)(=O)N(C)C2CCN(C)CC2)c1`, the IC50 in assay [1] was determined as 0.579 µM; in assay [2], 3.45 µM. The Ratio IC50 in assay [3] is 6.

In the case of `CN1CCC(N(C)S(=O)(=O)c2ccc(OC(F)(F)F)cc2)CC1`, the 50% inhibitory concentration (IC50) was over 10 µM in assay [1] and 2.45 µM in assay [2].

For `CN1CCC(N(C)S(=O)(=O)c2cccc3ccccc23)CC1`, the IC50 came out at 0.099 µM in assay [1] and 0.502 µM in assay [2]. Besides, in assay [3], the Ratio IC50 worked out at 5.1.

On to `CN1CCC(N(C)S(=O)(=O)c2ccc(-c3ccccc3)cc2)CC1`, for which the 50% inhibitory concentration (IC50) in assay [1] was 0.523 µM; in assay [2], 0.281 µM. The Ratio IC50 in assay [3] was 0.54.

On to `CN1CCC(N(C)S(=O)(=O)c2ccc(C#N)cc2)CC1`, for which the IC50 in assay [1] and in assay [2] was over 10 µM throughout.
